The subject of experiment [1] is Mus musculus. Briefly: Tested for analgesic activity using writhing test in mice at 20 mg/kg upon subcutaneous administration. It is filed as functional. Particulars: sc. Background: Writhing tests count abdominal constrictions after an irritant is injected.
The test system of experiment [2] is Mus musculus. The experiment can be described thus: Tested for antagonistic activity using Straub tail test in mice at 20 mg/kg upon subcutaneous administration. The class given is functional. Particulars: sc.
The species entered for experiment [3] is Mus musculus. The experiment can be described thus: Maximum percent analgesia using tail flick test in mice. It is filed as functional. Put shortly:
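Young male Swiss mice (ca. 35 g) restrained in cylinders, with the tail exposed to 54 °C water. Reaction time (shorter of a pair) taken pre-dose and every 15 min to 2 h. Naive non-responders under 2.2 s excluded; 5 s cutoff. Dosed ip at 20 mg/kg in propylene glycol or water, 9–11 mice per group. […] Analgesia defined as PRT >2.6 s; the value is the peak percentage of analgesic mice at any time point.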
On the technique in general: In hot-plate and tail-flick tests a longer latency is read as antinociception.

Experiment [4] deals with Mus musculus. The experiment can be described thus: Tested for analgesic activity using writhing test in mice at 20 mg/kg upon subcutaneous administration; Inactive. It is filed as functional, organism-based. More on the design: dose 20 mg/kg.
The test system of experiment [5] is Mus musculus. Briefly: Tested for antagonistic activity using Straub tail test in mice at 20 mg/kg upon subcutaneous administration; Inactive. It is filed as functional, organism-based. More on the design: dose 20 mg/kg.

Where “and” joins values, the source holds several entries; their conditions need not be identical. Equal entries are not always repeated. Calls of active or inactive are those of the source. Some results are limits rather than exact numbers.

As usually defined, the ED50 is the dose that gives a 50% effect, or the effect in half of the subjects. For `COc1ccc2c3c1OC1C(=O)C=CC4(N(O)c5ccc(F)cc5)C(C2)N(CC2CC2)CCC314` (centres undefined), the median effective dose (ED50) in experiment [1] is ~40 mg/kg; in experiment [2], 12 mg/kg. This molecule registered an Analgesia in experiment [3] of 32%.
For `COc1ccc2c(c1O)C13CCN(CC4CC4)C(C2)C12C=CC(=O)C3ON2c1ccc(F)cc1` (centres undefined), in that order: ~31 mg/kg, > 40 mg/kg and 20%.
Taken in the same sequence, the figures for `COc1ccc2c3c1OC1C(=O)C=CC4(N(O)c5ccccc5)C(C2)N(CC2CC2)CCC314` (centres undefined) were > 40 mg/kg, ~7 mg/kg and 32%.
In the case of `C=CCN1CC[C@]23c4c5ccc(O)c4O[C@H]2C(=O)CC[C@@]3(O)[C@H]1C5` [NALOXONE], the Analgesia in experiment [3] amounted to 32%. Further, the ED50 result in experiment [4] is “inactive”.
`COc1ccc2c(c1O)C13CCN(C)C(C2)C12C=CC(=O)C3ON2c1ccccc1` (centres undefined): the ED50 is 1.87 mg/kg in experiment [1] and > 40 mg/kg in experiment [2]. For the same molecule, the Analgesia in experiment [3] is 50%.
On to `COc1ccc2c3c1OC1C(=O)CCC4(Nc5ccccc5)C(C2)N(CC2CC2)CCC314` (centres undefined), for which the ED50 was ~40 mg/kg in experiment [1] and ~10.5 mg/kg in experiment [2]. For the same molecule, in experiment [3], the Analgesia was found to be 10%.
For the molecule `COc1ccc2c3c1OC1C(=O)C=CC4(NO)C(C2)N(C)CCC314` (centres undefined), the 50% effective dose (ED50) in experiment [1] was 5 mg/kg; in experiment [2] it was > 20 mg/kg. Also, the Analgesia in experiment [3] is 10% and 20%.
On to `COc1ccc2c(c1O)C13CCN(CC4CC4)C(C2)C12C=CC(=O)C3ON2c1ccccc1` (centres undefined), for which the 50% effective dose (ED50) in experiment [1] and in experiment [2] was > 40 mg/kg in each case. Moreover, the Analgesia in experiment [3] was 20%.
Regarding `COc1ccc2c3c1OC1C(=O)C=CC4(N(O)c5ccccc5)C(C2)N(C)CCC314` (centres undefined), the ED50 in experiment [1] is 1.45 mg/kg; in experiment [2], > 20 mg/kg. Besides, the Analgesia in experiment [3] worked out at 20%.
For `COc1ccc2c3c1OC1C(=O)CCC4(Nc5ccc(F)cc5)C(C2)N(CC2CC2)CCC314` (centres undefined), in that order: ~25 mg/kg, ~5 mg/kg and 32%.
Taken in the same sequence, the figures for `COc1ccc2c3c1OC1C(=O)CCC4(Nc5ccccc5)C(C2)N(C)CCC314` (centres undefined) were 1.04 mg/kg, > 40 mg/kg and 10%.
For `COc1ccc2c(c1O)C13CCN(C)C(C2)C12C=CC(=O)C3ON2c1ccc(F)cc1` (centres undefined), in that order: 2.53 mg/kg, > 40 mg/kg and 90%.
`COc1ccc2c3c1OC1C(=O)CCC4(Nc5ccc(F)cc5)C(C2)N(C)CCC314` (centres undefined): the median effective dose (ED50) was 0.76 mg/kg in experiment [1] and > 40 mg/kg in experiment [2]. Also, the Analgesia in experiment [3] is 10%.
Taken in the same sequence, the figures for `COc1ccc2c3c1OC1C(=O)C=CC4(N(O)c5ccc(F)cc5)C(C2)N(C)CCC314` (centres undefined) were 0.71 mg/kg, > 40 mg/kg and 30%.
Turning to `CN1CC[C@]23c4c5ccc(O)c4O[C@H]2[C@@H](O)C=C[C@H]3[C@H]1C5` [MORPHINE], it took a dose of 0.26 mg/kg to reach the 50% effect level in experiment [1] (ED50). In addition, the ED50 entry in experiment [5] is “inactive”. In addition, the Analgesia in experiment [3] was found to be 80%.

These data come from ChEMBL document CHEMBL1121464, “14-(Arylhydroxyamino)codeinones and derivatives as analgetics and antagonists” (1980).
